From PubChem
LEDGF integ inh = blocks HIV-1 LEDGF/p75-dependent DNA integration; hit rate 0.64% among 370,000; AID 743269; TR-FRET IN-LEDGF/p75 DNA integration, Eu/Cy5; inhibition, % at 3.7 µM;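 active = inhibition above the screen-wide mean plus 3 SD, cut at about 13% in these data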;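 also: signal is the Cy5 over europium emission ratio at 671 and 618 nm; 0% = plate median of compound wells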
UCH37 DUB inh = blocks the human deubiquitinase UCH37; Q9Y5K5; inhibition, % (test concentration not listed); hit rate 0.33% among 330,000; AID 588478; purified proteasome/UCH37, Ub-AMC cleavage fluorescence;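 active = mean inhibition over replicate wells above about 20%, limit read from the data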;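 also: 0% = compound-free wells with enzyme and 100% = wells lacking proteasome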
Target sequence (Q9Y5K5 whole entry, looked up): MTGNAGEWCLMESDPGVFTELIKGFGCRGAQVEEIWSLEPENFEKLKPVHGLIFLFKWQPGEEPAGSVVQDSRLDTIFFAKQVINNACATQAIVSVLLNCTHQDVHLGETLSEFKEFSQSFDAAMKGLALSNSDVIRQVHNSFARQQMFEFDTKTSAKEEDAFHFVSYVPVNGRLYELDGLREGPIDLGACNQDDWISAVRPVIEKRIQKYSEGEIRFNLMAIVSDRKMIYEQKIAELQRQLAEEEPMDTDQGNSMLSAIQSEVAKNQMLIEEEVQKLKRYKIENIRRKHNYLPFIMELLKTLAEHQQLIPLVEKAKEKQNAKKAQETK
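Schedule: 30 min plus 25 min, room temperature / Material: human UCH37 within purified proteasomes / Technique: AMC fluorescence intensity at 355/460 nm / Buffer or medium: pH 7.4 Tris-HCl (50 mM) with ovalbumin, ATP-MgCl2, DTT / Controls: wells without proteasome as full block, compound-free enzyme plus substrate as uninhibited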
NSD2 inh = inhibitors of human histone methyltransferase NSD2; inhibition, % at 12.5 µM; AID 743445; hit rate 0.54% among 310,000; O96028; NSD2 peptide methylation, AlphaScreen, 120 min; in the data active = inhibition above about 50%
TDP2 inh = TDP2 (human) inhibition, absorbance primary screen; recombinant TDP2, T5PNP hydrolysis, p-nitrophenol absorbance 415 nm; hit rate 0.34% among 370,000; AID 720702; inhibition, % at 12.8 µM;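 active = inhibition above the mean of all tested compounds plus 3 SD, set per campaign, cut at about 25% in these data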;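 also: 0% = DMSO with enzyme and 100% = buffer with substrate but no TDP2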
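Evaluation: % inhibition relative to enzyme-containing and enzyme-free wells. Material: recombinant human TDP2. Benchmarks: enzyme-free and DMSO wells. Timing: enzyme reaction with compound for 2 h at 37 °C. Compound dosing: 12.8 µM only. Measured by: p-Nitrophenol epi absorbance. Reagent: T5PNP substrate at 5 mM, a TopII-DNA adduct mimic. Replication: single well per compound.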
CASP6 VEID inh = blocks human caspase-6 cleavage activity. AID 686996. hit rate 0.53% among 350,000. P55212. purified caspase-6, Z-VEID-R110 cleavage fluorescence. inhibition, % at 12.5 µM;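 active = mean inhibition across replicates at least about 35%, with every replicate also reaching that limit, limit read from the data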;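 also: 0% = median of neutral control wells and 100% = no fluorescence left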
Target sequence (P55212 24-179 limits assumed): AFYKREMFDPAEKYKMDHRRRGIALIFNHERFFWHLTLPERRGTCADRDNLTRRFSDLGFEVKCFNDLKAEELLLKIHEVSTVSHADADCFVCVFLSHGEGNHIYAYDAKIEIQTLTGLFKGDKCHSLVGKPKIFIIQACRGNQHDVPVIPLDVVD
Target sequence (P55212 194-293 limits assumed): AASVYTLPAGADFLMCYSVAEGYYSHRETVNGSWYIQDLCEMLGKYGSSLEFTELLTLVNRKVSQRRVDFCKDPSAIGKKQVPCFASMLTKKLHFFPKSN
Alpha artifact = counter-screen for NSD2 inhibitors: AlphaScreen artifacts; AID 1053174; AlphaScreen artifact counterscreen, preloaded methylated H4 peptide; AC35, µM (titrated, usually from 10 µM), without a hit: top-dose activity change, negative = signal loss; shares compounds with NSD2 inh; hit rate 9.4% among 1,500; call rule not given here
Active calls of the source: *. Only some compounds are listed: those with a hit (about 1.3% of all), similar ones and a draw of the others.

CN1C(=O)C(CC(=O)Nc2ccccc2)SC1=Nc1nccs1 (configuration not stated) was read as UCH37 DUB inh 2.
`Cn1c(=O)c(-c2ccccc2)nc2ccccc21` gave LEDGF integ inh -4, UCH37 DUB inh -194, NSD2 inh 126*, TDP2 inh 1 and Alpha artifact 7%.
CN1C(=O)C(CCC(=O)O)NC1=S (configuration not stated) was read as LEDGF integ inh -1, UCH37 DUB inh 3, NSD2 inh 77*, TDP2 inh 0, CASP6 VEID inh 1 and Alpha artifact -1%.
Screening O=C(CC1SC2=NCCN2C1=O)Nc1ccccc1 (configuration not stated) returned LEDGF integ inh 0, UCH37 DUB inh 4, NSD2 inh 115*, TDP2 inh 14 and Alpha artifact -3%.
CNCCCOc1cccc(Oc2ccccc2)c1 was read as LEDGF integ inh 5, UCH37 DUB inh 5, NSD2 inh 127*, TDP2 inh -2, CASP6 VEID inh 1 and Alpha artifact 0%.
O=C(c1cc(-c2ccc(Cl)c(Cl)c2)on1)N1CCCCCC1 was read as LEDGF integ inh 4, UCH37 DUB inh -3, NSD2 inh 81*, TDP2 inh -7, CASP6 VEID inh -2 and Alpha artifact -2%.
`Cc1ccc(Sc2ncccc2C(N)=O)cc1` gave LEDGF integ inh -5, UCH37 DUB inh 0, NSD2 inh 106*, TDP2 inh -1, CASP6 VEID inh -1 and Alpha artifact -1%.
Screening CC(=NNC(=O)CSCc1ccccc1Cl)c1cccc(NC(=O)c2ccccc2)c1 returned UCH37 DUB inh -1.
O=c1cc(-c2ccc(O)cc2)oc2c([C@@H]3O[C@H](CO)[C@@H](O)[C@H](O)[C@H]3O)c(O)c([C@@H]3O[C@H](CO)[C@@H](O)[C@H](O)[C@H]3O)c(O)c12 was read as LEDGF integ inh -3, UCH37 DUB inh 3, TDP2 inh 5 and CASP6 VEID inh 6.
Cn1c(=NN=Cc2ccc(N3CCOCC3)cc2)sc2ccccc21 was read as UCH37 DUB inh 3.
`COc1cc(OC)c(C(=O)OC(C)C(=O)NCc2ccc3c(c2)OCO3)cc1OC` (configuration not stated) gave LEDGF integ inh -4, UCH37 DUB inh 2, NSD2 inh 76*, TDP2 inh -5, CASP6 VEID inh 2 and Alpha artifact -4%.
For CCN(CC)C(=O)COc1ccc2oc(C)c(C(=O)OC(C)C)c2c1 the results were LEDGF integ inh 3, UCH37 DUB inh 4, NSD2 inh 114*, TDP2 inh 3 and Alpha artifact -3%.
For COC(=O)Cc1ccc(NC(=S)NCCCN2CCOCC2)cc1 the results were LEDGF integ inh -5, UCH37 DUB inh 2, NSD2 inh 0, TDP2 inh 2 and CASP6 VEID inh -9.
CC(=NNC(=O)c1nnn(-c2nonc2N)c1-c1ccccc1)c1ccncc1 was read as UCH37 DUB inh 0.
N#Cc1c(Cl)nc2c(c1C#N)CCCC2 was read as LEDGF integ inh 0, UCH37 DUB inh 2, NSD2 inh 61*, TDP2 inh 7, CASP6 VEID inh 0 and Alpha artifact 1%.
N#C/C(=C\c1ccc(-c2ccc(C(=O)O)cc2)o1)C(=O)NCC1CCCO1 (configuration not stated) was read as UCH37 DUB inh -24, NSD2 inh 54* and Alpha artifact -4%.
For O=[N+]([O-])c1ccc(NN=Cc2cccn2-c2ccccc2)nc1 the results were UCH37 DUB inh -1.
CC(=NNC(=O)c1ccc(Br)o1)c1ccc(C)o1 was read as UCH37 DUB inh 12.
Screening CC1C(=NO)CC(c2ccccc2)N(C)C1c1ccccc1 (configuration not stated) returned UCH37 DUB inh 3.
`CCOc1ccc(C(=O)NN=Cc2cccc3cccnc23)cc1` gave UCH37 DUB inh 5.
`Cc1cc(C)nc(NS(=O)(=O)c2ccc(NC(=O)c3ccccc3Br)cc2)n1` gave LEDGF integ inh 3, NSD2 inh 65*, TDP2 inh 2, CASP6 VEID inh 23 and Alpha artifact 1%.
`CCNCCC(CCC(C)C)c1ccc2c(c1)OCO2` (configuration not stated) gave LEDGF integ inh 4, UCH37 DUB inh 4, NSD2 inh 57*, TDP2 inh 7, CASP6 VEID inh -1 and Alpha artifact -3%.
O=C(CNc1ccc2ccccc2c1)NN=Cc1ccc([N+](=O)[O-])o1 was read as UCH37 DUB inh 3.
`O=C1CCN2C=Nc3cccc4ccc1c2c34` gave LEDGF integ inh 4, UCH37 DUB inh -66, NSD2 inh 115*, TDP2 inh 23 and Alpha artifact 3%.
`CNC(=O)N(O)C1N(N=Cc2cccnc2)C(=S)SC1(C)C` (configuration not stated) gave UCH37 DUB inh 6.
`ON=Cc1cccc[n+]1CCCCCC[n+]1ccccc1C=NO` gave UCH37 DUB inh 8.
For CN(CCC#N)C(=O)COC(=O)/C=C/c1cccs1 the results were LEDGF integ inh -7, UCH37 DUB inh 5, NSD2 inh 1, TDP2 inh -11 and CASP6 VEID inh 1.
Cc1ccc(NCC(=O)NN=Cc2cccc(Br)c2)cc1 was read as UCH37 DUB inh 4.
For Cc1ccc(S(=O)(=O)N2CCC(C(=O)NN=Cc3ccccc3[N+](=O)[O-])CC2)cc1 the results were UCH37 DUB inh 5.
CCC(C)[C@H](NC(=O)OC(C)(C)C)C(=O)NN=Cc1cccc2nccnc12 (some centres not stated) was read as UCH37 DUB inh 5.
`CN(C)c1ccc(C=NNC(=O)CCC(=O)NCc2ccccc2)cc1` gave UCH37 DUB inh -207.
`CCOc1ccc(N=Nc2ccc(O)c3ncccc23)cc1` gave LEDGF integ inh 2, UCH37 DUB inh 1, NSD2 inh 0, TDP2 inh 5 and CASP6 VEID inh 3.
Cc1nn(CC(C#N)=NO)c(C)[n+]1N was read as UCH37 DUB inh 2.
